Assay results as given in ChEMBL document CHEMBL1142555, “Cytotoxic activity of some phenanthroindolizidine N-oxide alkaloids from Cynanchum vincetoxicum” (J Nat Prod, 2000).

Legend:
[1] = Cytotoxicity against drug-resistant human KB31 cells after 72 hrs by MTS reduction assay; type: functional, cell-based; settings: KB 3-1, 72 h, in the assay text read “drug-sensitive” for “drug-resistant”
How it was run: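 KB-3-1 cells grown as monolayers in DMEM with 10% FBS at 37 °C and 5% CO2, harvested by trypsin at 70-80% confluence and seeded at 4 × 10^3/well for 24 h. Dilutions of DMSO stock in medium were added (DMSO ≤0.25% final, also in controls), six wells per concentration, for 72 h. Viable cells were read by MTS/PMS, 50 min, A492. IC50 came from three passages.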

[2] = Cytotoxicity against multidrug-resistant human KBV1 cells after 72 hrs by MTS reduction assay; type: functional, cell-based; settings: KB-V1, 72 h
How it was run: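 KB-V1 multidrug-resistant line (P-170 glycoprotein) kept without vinblastine, using passages 5-15, in DMEM/10% FBS at 37 °C and 5% CO2. Cells were trypsinized at 60-70% confluence and seeded at 7 × 10^3/well for 24 h. Compound was added in medium (DMSO ≤0.25%), six replicates per concentration, for 72 h. Read-out was MTS/PMS, 50 min, A492. IC50 came from three separate passages.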

[3] = Resistance index, ratio of IC50 for human KBV1 cells to IC50 for human KB31 cells; type: functional
How it was run: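 Ratio of the IC50 in KB-V1 cells to the IC50 in parental KB-3-1 cells, each from a 72-h MTS/PMS proliferation assay (A492) run in parallel under the same dosing conditions (DMSO ≤0.25%, six replicates per concentration, three separate determinations).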

Row | Structure (SMILES) | IC50 [1] | IC50 [2] | Ratio [3]
1 | COc1ccc2c3c(c4cc(OC)c(OC)cc4c2c1)C[C@H]1CCC[N+]1([O-])C3 (stereo not given in full) | 110 nM | 160 nM | 
2 | COc1ccc2c3c(c4cc(OC)c(OC)cc4c2c1)[C@@H](O)[C@H]1CCC[N+]1([O-])C3 (stereo not given in full) | 100 nM | 160 nM | 
3 | CC[C@]1(O)C[C@@H]2CN(CCc3c([nH]c4ccccc34)[C@@](C(=O)OC)(c3cc4c(cc3OC)N(C)[C@H]3[C@@](O)(C(=O)OC)[C@H](OC(C)=O)[C@]5(CC)C=CCN6CC[C@]43[C@@H]65)C2)C1 [VINBLASTINE] |  |  | 210
4 | COc1ccc(C2=C(c3ccc(OC)c(OC)c3)C[C@H]3CCC[N+]3([O-])C2)cc1 (stereo not given in full) | 2550 nM | 3300 nM | 
5 | COC(=O)c1ccccc1-c1c2ccc(=N)cc-2oc2cc(N)ccc12.Cl [RHODAMINE123] | 1400 nM | > 500000 nM | 500
